An excerpt weighted towards active compounds, which were near 3.7% of everything screened.
SR-BI uptake up = SR-BI HDL lipid transfer activation. CHO ldlA[mSR-BI] cells, DiI-HDL uptake fluorescence, 3 h; 100 = double the neutral-control signal. activation, % at 12.5 µM. 320,000 compounds, 0.096% hits;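 active = mean replicate activation of at least 60% and every replicate at or above 60%; inconclusive = mean or all-replicate condition met, but not both; inactive = mean below 60% and not all replicates reaching 60%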
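system = CHO ldlA[mSR-BI] cells, LDL receptor-null, SR-BI overexpressing | medium = Ham's F12 with 0.5% BSA, HEPES 25 mM, pH 7.4 | probe or stimulus = DiI-HDL 10 µg/mL | compound dosing = single-point compound dose | incubation = compound exposure 3 h, 37 °C | technique = DiI fluorescence, bottom read | read-out = cell-associated DiI fluorescence as measure of HDL uptake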
AHR activator = activates the human aryl hydrocarbon receptor. AHR-responsive luciferase reporter cells, luminescence. activation, % at 5 µM. 320,000 compounds, 2.5% hits; in the data active = activation above about 47%
Target sequence (P35869 whole entry, looked up): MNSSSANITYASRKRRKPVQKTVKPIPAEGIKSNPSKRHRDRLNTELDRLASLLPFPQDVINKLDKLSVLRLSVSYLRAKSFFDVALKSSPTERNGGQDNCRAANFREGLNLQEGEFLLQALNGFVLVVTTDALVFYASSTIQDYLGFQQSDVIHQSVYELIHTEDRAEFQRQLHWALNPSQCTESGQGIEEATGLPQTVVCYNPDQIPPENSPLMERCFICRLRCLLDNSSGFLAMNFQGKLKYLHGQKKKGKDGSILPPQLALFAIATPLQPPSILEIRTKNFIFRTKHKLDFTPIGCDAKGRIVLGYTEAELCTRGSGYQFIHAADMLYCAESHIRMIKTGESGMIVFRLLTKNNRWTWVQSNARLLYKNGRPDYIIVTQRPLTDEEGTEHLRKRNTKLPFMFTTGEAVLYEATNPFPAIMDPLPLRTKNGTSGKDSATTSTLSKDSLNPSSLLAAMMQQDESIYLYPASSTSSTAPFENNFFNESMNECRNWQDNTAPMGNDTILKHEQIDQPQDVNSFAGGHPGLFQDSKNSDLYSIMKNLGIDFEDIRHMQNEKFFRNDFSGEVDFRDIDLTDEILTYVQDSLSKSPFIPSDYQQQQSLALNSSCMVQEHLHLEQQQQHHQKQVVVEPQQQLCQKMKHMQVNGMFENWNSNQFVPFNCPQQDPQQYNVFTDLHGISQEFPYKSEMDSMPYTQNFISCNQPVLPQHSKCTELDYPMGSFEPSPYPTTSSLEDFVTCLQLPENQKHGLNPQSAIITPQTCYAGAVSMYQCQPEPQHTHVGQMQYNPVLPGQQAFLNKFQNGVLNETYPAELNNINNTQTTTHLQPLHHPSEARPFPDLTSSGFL
FXN GAA850 act = activators of GAA850 frataxin (FXN) promoter; HEK293 lucGAA850 FXN promoter luciferase reporter, 24 h; percent of 10 µM SAHA response; activation, % at 6 µM; 360,000 compounds, 0.56% hits; AID 540364;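 active = activation above the average of all compounds screened plus 3 SD, cutoff fixed separately per campaign, cut at about 7.5% in these data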
SR-BI HDL uptake = inhibitors of mouse SR-BI mediated HDL lipid uptake. Q61009. ldlA[mSR-BI] CHO cells, DiI-HDL uptake fluorescence, 3 h. inhibition, % at 12.5 µM. 320,000 compounds, 0.96% hits;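 active = mean replicate inhibition of at least 70% and a set share of replicates each scoring 70 or more; inconclusive = meets just one of the two criteria; inactive = fails both criteria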
GASC-1 inh = human JMJD2C demethylase inhibition | Q9H3R0 | inhibition, % at 2.35 µM | AID 2099 | 330,000 compounds, 0.069% hits | GST-JMJD2C(1-420) H3K9me3 demethylation, DELFIA europium;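 active = more than half of a compound's replicate wells show inhibition beyond 50%, single wells judged on their own value; inconclusive = some, but no more than half, of replicates pass 50% inhibition; inactive = no replicate passes 50% inhibition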;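 note: signal counts dimethyl H3K9 product captured on neutravidin plate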
A number is an active result; i = inactive; ? = inconclusive; nt = no result shown.

SMILES	SR-BI uptake up	AHR activator	FXN GAA850 act	SR-BI HDL uptake	GASC-1 inh
Cn1c(=O)[nH]c(=O)c2c1nc(N1CCCCC1)n2CC(O)COc1ccccc1 (configuration not stated)	i	i	i	i	i
Clc1ccc(-n2ncc3c(NCC4CCCO4)ncnc32)cc1 (configuration not stated)	i	i	i	i	i
COc1ccc(NC(=O)COC(=O)COc2cccc(Br)c2)cc1OC	i	i	i	i	i
N#Cc1ccccc1NC(=O)CNc1ccccc1N1CCCCC1	i	i	i	80.6	i
Cc1ccc(NC(=O)C(c2ccccc2)N2CCN(CC(=O)N3CCOCC3)CC2)cc1Cl (configuration not stated)	i	i	i	i	i
COc1ccc(OC)c(NC(=O)CCCNC(=O)Cn2cnc3sc(C)c(C)c3c2=O)c1	i	i	i	77	i
O=C(Nc1ccccc1C(=O)Nc1ccccn1)c1cccc([N+](=O)[O-])c1	i	i	i	i	i
NCc1csc(Nc2ncccn2)n1	nt	nt	i	nt	nt
C=CCC[C@@H](Cc1ccc(F)cc1)C(=O)OC[C@@H](Cc1c[nH]c2ccccc12)NC(=O)[C@@H](CC=C)CC(=O)N[C@@H](CO)Cc1ccccc1	74.2	i	i	i	i
CS(=O)(=O)c1cccc(NC(=O)CSc2nnc3n2CCCCC3)c1	i	i	i	i	i
C=CCn1c(C(C)NC(=O)COC)nc2ccccc21 (configuration not stated)	i	i	i	i	i
Nc1nc(CSc2n[nH]c(-c3ccccc3)n2)nc(Nc2ccccc2)n1	i	i	i	i	i
O=C(CN1C2=NCCCN2c2ccccc21)c1cccc(Br)c1	i	i	i	i	i
O=C(O)c1cc(Cl)nc2ccccc12	i	i	i	i	i
COc1ccc(/C=C/C2=Nc3ccccc3NC(C)(C)C2)cc1OC	nt	i	i	nt	i
Cc1ccc(/C=N/Nc2nnc(Cl)c3ccccc23)cc1	i	61	i	i	i
COc1ccc(CCNC(=O)c2ccc(CNS(=O)(=O)c3ccc(C(C)(C)C)cc3)cc2)cc1OC	i	i	i	i	i
COc1ccccc1OCC(=O)N/N=C/c1c(O)ccc2ccccc12	i	51	i	i	i
O=C(NNc1nc2cc3c(cc2s1)OCCO3)c1ccccc1	i	73.9	i	i	i
O=[N+]([O-])c1ccc(-c2nc(Nc3ccc(O)cc3)c3ccccc3n2)cc1	i	nt	i	90.7	i
CCc1n[nH]c(=S)n1/N=C/c1ccc(-c2ccc(Br)cc2)o1	i	i	i	i	i
Cc1nc(-c2ccccc2)sc1C1(C)CC(c2cccc([N+](=O)[O-])c2)=NO1 (configuration not stated)	i	i	i	i	i
O=C1c2ccccc2C(=Nc2ccccc2)C1c1cccc(Br)c1 (configuration not stated)	i	i	i	81	i
O=C(/C=C/c1ccc(F)cc1)Nc1cccc(S(=O)(=O)N2CCOCC2)c1	i	i	i	74.4	i
Cc1ccc2nc(SCc3nnc(-c4cccs4)o3)[nH]c2c1	i	60	i	i	i
SMILES	SR-BI uptake up	AHR activator	FXN GAA850 act	SR-BI HDL uptake	GASC-1 inh
COc1ccc(CCNC(=O)c2ccc(CNS(=O)(=O)c3cc(C)ccc3C)cc2)cc1OC	i	i	i	79	i
CN1CCN(c2ccc(Cl)cc2NC(=O)/C=C/c2ccc(F)cc2)CC1	i	i	i	i	i
Cc1nn(-c2ccccc2)c(C)c1/C=N/NC(=O)c1cc(-c2cccc3ccccc23)n[nH]1	i	i	i	?	i
COc1cc(/C=N/NC(=O)c2cccs2)ccc1OCc1ccccc1	i	i	i	i	i
CCn1cc(C(=O)NCCc2ccccc2)c(=O)c2cc(S(=O)(=O)N3CCCC3)ccc21	i	i	i	73	i
C[C@@H]1CN([C@H](C)CO)C(=O)c2c(c3ccccc3n2C)-c2ccccc2CO[C@@H]1CN(C)C(=O)Nc1ccc2c(c1)OCO2	nt	nt	i	nt	nt
O=[N+]([O-])c1ccc(S(=O)(=O)Nc2nc3ccccc3nc2Nc2ccccc2)cc1	i	i	i	78.2	i
O=C(N/N=C/c1ccc([N+](=O)[O-])o1)c1cc(-c2cccc(Br)c2)nc2ccccc12	i	i	i	105	i
Cn1cccc1CNC(=O)Nc1ccc(Cl)cc1	i	74.9	i	i	i
COc1cc2nc(N(C)C)nc(N)c2cc1OC	i	64.8	i	i	i
CCC1(c2ccccc2)NC(=S)N(c2ccc(C)cc2)N1 (configuration not stated)	i	i	i	i	i
CN(c1ccc(C(=O)N2CCN(Cc3ccccc3)CC2)cc1)S(=O)(=O)c1ccc(Cl)cc1	i	i	i	79	i
COc1ccccc1CNC(=O)c1cnc2ccccn2c1=O	i	i	i	i	i
C=CCNC(=O)c1ccccc1NC(=O)C1COc2ccccc2O1 (configuration not stated)	i	i	i	i	i
CNC(=O)c1c(Cl)cnn1-c1ccc(C)cc1	i	i	i	i	i
CCN(CC)C(=O)C(=O)c1cccn1-c1cccc(OC)c1C#N	i	i	i	i	i
CC(C)(C)C(=O)Nc1cc2c3c(c1)CCN3C(=O)CC2	i	i	i	i	i
Cc1cc(=O)oc2cc(OCC(O)Cn3ccnc3)ccc12 (configuration not stated)	i	52	i	i	i
CCOC(=O)C(=CNc1ccc(Oc2cccnc2)nc1)C(=O)OCC	i	i	i	i	i
CCOc1cc(CNc2ccccc2)cc(Br)c1OCC(=O)NC(C)(C)C	i	i	i	i	i
CC(C)CCNC(=O)c1nnc(Cc2ccc(Cl)cc2)o1	i	i	i	i	i
CCOc1cccc(CNc2ccc(O)cc2)c1OCc1ccc(Cl)cc1Cl	i	i	i	80	i
O=C(N/N=C/c1ccco1)c1cc(-c2ccccc2)nc2ccccc12	i	i	i	i	i
CN(CCc1ccccn1)C(=O)CCC1CCCN(C(=O)c2ccc3c(c2)OCCO3)C1 (configuration not stated)	i	i	i	i	i
CC1CCCC(C)N1CCCNC(=O)c1ccc2c(c1)NC(=O)c1ccccc1S2 (configuration not stated)	i	i	i	i	i
SMILES	SR-BI uptake up	AHR activator	FXN GAA850 act	SR-BI HDL uptake	GASC-1 inh
O=C(NCc1ccc2c(c1)OCO2)C1(S(=O)(=O)c2ccccc2)CC1	i	70	i	i	i
O=C(NCc1cccnc1)c1ccc(-c2cc(Cl)ccc2Cl)o1	i	76	i	i	i
CC(=O)Nc1ccc(NC(=O)c2sc(-c3ccccc3)nc2C)cc1	i	i	i	i	i
CCc1nc2ccc(C(=O)NCCOc3ccc(OC)cc3)cn2c1N(C)CCCc1ccccc1	nt	nt	i	nt	nt
O=C(Nc1ccccc1)c1cc(Cl)nc2ccccc12	i	49	i	i	i
CCCCNc1c(-c2cccc(-c3ccc(OC)cc3)c2)nc2cc(C)ccn12	i	i	i	73.3	nt
Cc1cc(Nc2ccccc2)nc(NCc2ccccc2)n1	i	i	i	i	i
CC1CCN(c2nc(-c3ccncc3)nc3ccccc23)CC1	i	i	i	80.4	i
COc1cc([N+](=O)[O-])ccc1N/C=C/C(=O)c1cccs1	i	51.0	i	i	i

Source: PubChem BioAssay (several laboratories)
